Results on 167 variants are retold here after the RNAGym collection of RNA variant scans (doi:10.1126/science.aae0568).

B1: tRNA (parent)
chain: GUUCCGUUGGCGUAAUGGUAACGCGUCUCCCUCCUAAGGAGAAGACUGCGGGUUCGAGUCCCGUACGGAACG

This sample holds only a part of the variants without activity.

Variants of B1 are the subject of the data set. The data set is described as follows: yeast fitness relative to wild type (ratio to wild type); higher = fitter; tRNA-Arg(CCU), competitive growth, 37 C, YPD. In outline:
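Variants of the tRNA-Arg(CCU) gene were chemically synthesised with a 3% per-site mutation rate across 69 sites and placed at the native genomic locus in Saccharomyces cerevisiae. Six parallel replicates of the pooled strains were competed in YPD at 37°C for 24 hours, and gene amplicons from the start and end populations were read by 100-nucleotide paired-end sequencing. Darwinian fitness relative to wild type was derived from changes in genotype frequencies. Genotypes required ≥ 100 starting reads, and estimates < 0.5 were set to 0.5.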
For A43U C62A A65U C66U, the yeast fitness was at most 0.5. For the variant U3C C11G G63U, the yeast fitness is at most 0.5.

On to G10A C30U C34U A42U A57G, for which the yeast fitness was at most 0.5. With C24A C34U A43U C49G C62G, the yeast fitness was at most 0.5. Regarding G6A G52C A65U G67C, the yeast fitness is at most 0.5. With G6A U13G C55A, the yeast fitness is at most 0.5. As to C11G C29A A40U G52A, the yeast fitness is at most 0.5. In the case of C5G G6A U47A G68C, the yeast fitness was 0.546. As for A14C C24U G51C U54A, the figure is at most 0.5; as for C34A U47A C61A, at most 0.5. Take G10A A14U C30U C34A: the yeast fitness is at most 0.5. Turning to U16C G18A C24G A45U U47C, the yeast fitness is at most 0.5. As for A15G C49A G56A, the figure is 0.506; as for C4U G23C A36C, 0.597; as for C27U U28G C31A G58C, at most 0.5. For the variant G41C G48C A69U, the yeast fitness turned out to be 0.558.

Regarding C5U A14U U16A C66U, the yeast fitness stood at 0.511. For A15U C62U, the yeast fitness came out at 0.787. Turning to U3C A20U C30U A37G, the yeast fitness is 0.633. As to U3A C5G A21U C22U G41A A43C G51C C66U G67U, the yeast fitness was at most 0.5. With C11A C22G G67A G68C, the yeast fitness was at most 0.5. Consider G41A A43U G51C, for which the yeast fitness is at most 0.5.

Take G17A U28G C62G: the yeast fitness was at most 0.5. As for U8A G17A C62G, the yeast fitness is at most 0.5.

U2G C4U C61A C62U A65U A69C: the yeast fitness is 0.519.

For G6C U16G C27U, the yeast fitness is at most 0.5. Regarding U59G G63C, the yeast fitness amounted to 0.639. For the variant A20U A40U G44C U53G, the yeast fitness is at most 0.5.

Consider C24G C29U G51C C66U, for which the yeast fitness is at most 0.5. For the variant C22A A45C U54C, the yeast fitness is 0.522. As for C5U A21G A42U G58A C66U, the figure is 0.706. Take G12A A57C C66G: the yeast fitness is at most 0.5.

For A45U A57U, the yeast fitness was 0.744.

As to G12A C33U, the yeast fitness was 0.839. In the case of G10A A14U, the yeast fitness is at most 0.5. Consider C27U C34U U47C U53G A69U, for which the yeast fitness is at most 0.5. As for A14U C31U C34A A45U C49U, the figure is at most 0.5; as for C5G C29U G39A G58C A69U, at most 0.5; as for A45U U64A, 0.708. Regarding U3G C5A A20G C29U C31A C55U A57C, the yeast fitness is at most 0.5. As for A14G C61G, the yeast fitness worked out at 0.721. With C11G C49G C66A G67U, the yeast fitness was at most 0.5. In the case of G38C A43U A45G, the yeast fitness was at most 0.5.

Consider C4G U7C C33G G52A, for which the yeast fitness was 0.652. With A21G A69U, the yeast fitness came out at 1.07. Take U8C C24A C49U: the yeast fitness is at most 0.5. On to C4A G9A G18C C22A A69C, for which the yeast fitness is at most 0.5.

Consider A21U C22U A42C A43U G44C A65C, for which the yeast fitness was 0.663.

As for C11G U28C U54C G58A, the yeast fitness amounted to 0.53. Consider A20G A43U U64C, for which the yeast fitness turned out to be 0.704. With C4G C29G G58A, the yeast fitness stood at 0.53. In the case of A15U A20C U32G A65C, the yeast fitness stood at 0.537. As to G39A U47A C49U U54A, the yeast fitness is at most 0.5.

On to U2C A14C A43C, for which the yeast fitness was at most 0.5. With G9C A14C U19G A42U, the yeast fitness is at most 0.5. For the variant G12C U16A A21C, the yeast fitness is at most 0.5.

As for A20U G63A, the yeast fitness came to 0.932. For the variant A15U U32A G50A G51A G56C C61G, the yeast fitness was 0.538. On to C46U G68U, for which the yeast fitness is 0.857. Take U2C G67C: the yeast fitness was determined as 0.741.

Regarding U2C U16G C30G G63C, the yeast fitness is at most 0.5.

Take A14C A21U A42C G58C: the yeast fitness is at most 0.5. As for C5G U8G A20C, the figure is at most 0.5. U53G U59C C66U: the yeast fitness is at most 0.5. As to C27A C31G U54C, the yeast fitness was found to be 0.744.

As for C5G G6C, the yeast fitness is 0.718. As for A15G G18A A69U, the figure is 0.648. For the variant U16A U53A A57G, the yeast fitness is at most 0.5.

G50C G56C: the yeast fitness worked out at 0.614. Turning to U19C A21G U26G C49U, the yeast fitness was determined as 0.745. For U19A C49G G56U, the yeast fitness is 0.558.

For U3G U54G A57C, the yeast fitness was at most 0.5.

In the case of C11U G41A, the yeast fitness came out at 0.902.

Turning to C31U C61G C66G, the yeast fitness was at most 0.5.

With C5U U13C U19A A21U C24A, the yeast fitness amounted to 0.511. The figure for C4U U16A A40C C55U C61A C66A is 0.528; for A42G C46U A57C it is at most 0.5. For the variant C4G U16A G63A, the yeast fitness was found to be 0.534. As to G23C C33G A42U, the yeast fitness turned out to be 0.556. Take A15C U47G G68U: the yeast fitness is at most 0.5. Turning to U16C C34G C55U, the yeast fitness is at most 0.5. As for G38A A42C U54C A69C, the yeast fitness is at most 0.5. On to C5U A45U, for which the yeast fitness is 1.01. The figure for G18C G23A G25C A37G A43C U54C C55G G68A is at most 0.5; for G48A C49G C60G it is 0.576. On to A14C G17A, for which the yeast fitness was determined as 0.679. On to G6A C24A G38A G39C, for which the yeast fitness was at most 0.5.

On to G10A C29A A42U U64C, for which the yeast fitness is 0.529.

On to A20G C49U C61G, for which the yeast fitness is 0.617. The figure for G41A C55U U59A A70U is at most 0.5; for U3A C46U it is 1.

As for U3A A36U A43G G52C G63A G67U A70C, the yeast fitness was found to be 0.557. For the variant A42G G56U, the yeast fitness came to 0.565. Take G10A C60U: the yeast fitness came out at 0.544. Take U13A C27G A45G U64A: the yeast fitness came to 0.62. Regarding G12C A20C G48A, the yeast fitness worked out at 0.749. Regarding C5U C22G A65G, the yeast fitness amounted to 0.588.

Regarding U2C C46U U64A, the yeast fitness was 0.688.

As to C24G U35A A40C G52A C60A C61G, the yeast fitness was at most 0.5.

For the variant C27U C62G, the yeast fitness stood at 0.669. In the case of G25A C31A G44C, the yeast fitness was found to be 0.597. As to G10A U16A U28A A70U, the yeast fitness was at most 0.5.

Regarding A15G A21G G39A, the yeast fitness was found to be 0.649. Take C11G G41A U53C: the yeast fitness was at most 0.5. With U8A C24U C31G, the yeast fitness is at most 0.5. For the variant C4A G17A G51C G63A, the yeast fitness was at most 0.5.

In the case of G6C C22U C24G C27U C29A C30U C31G G58A, the yeast fitness is at most 0.5.

Take C31U A69C A70U: the yeast fitness was found to be 0.747. In the case of C31A A36G A57C, the yeast fitness was at most 0.5. As to C5G A14U A43U U54C, the yeast fitness turned out to be 0.666. As for C31U C60A G67A, the figure is at most 0.5. On to U8C C31U A45C U47C, for which the yeast fitness was at most 0.5. Regarding U3C C5U U7G C22U C27G G58A, the yeast fitness was at most 0.5. In the case of C22A C30U C31G A57C A65C A70C, the yeast fitness was at most 0.5. Consider A14U C46U G48C G63A G68A, for which the yeast fitness was at most 0.5. For the variant C24G C29G G48A, the yeast fitness is at most 0.5. The figure for U2A G23A is 0.867. As for U35C U54C, the figure is 0.696. On to G6A U7G C24A U26C, for which the yeast fitness is at most 0.5. On to G58C C61A A65U, for which the yeast fitness is at most 0.5. In the case of A14G G23A U64G A69U, the yeast fitness is at most 0.5. As for C4A G18C A43C C62G A65C C66A, the yeast fitness was at most 0.5. As to U2G A14C A65C, the yeast fitness is at most 0.5. On to G6C U7G U19A C27G U53A, for which the yeast fitness turned out to be 0.612.

With G10C C24G C46U A69U, the yeast fitness worked out at 0.569. As for C22U U28G U32A, the figure is at most 0.5; as for U8C C34U, 0.728; as for C5A U8C U13C A40G C62U, at most 0.5. On to G9C G12A U35G, for which the yeast fitness was at most 0.5.

As for U8C C22G C49U A69U, the yeast fitness turned out to be 0.573.

For U13C C24U G41A C62A, the yeast fitness was at most 0.5. Turning to U3G A20C A43U C55A A65U A70G, the yeast fitness is at most 0.5. In the case of A20G A21U A70U, the yeast fitness is at most 0.5. Take A40C C55A C66A: the yeast fitness amounted to 0.578. Take A65U C66U: the yeast fitness turned out to be 0.818. As for C24U C60U, the figure is 0.797. Regarding U2A A36G C49A C61U, the yeast fitness was at most 0.5.

Consider G38C C62U A65G, for which the yeast fitness came to 0.502. As for A14U A45C G56A, the figure is 0.581. The figure for U2C U19C A37G C49A is at most 0.5; for C24G U32C A42G it is 0.574; for U16G A20U G38A it is 0.538. G6A A15C U28A C31G U64A C66U G68C: the yeast fitness was at most 0.5. Turning to C49U G56A G67A, the yeast fitness stood at 0.593. As for U28G C30A G51U, the figure is at most 0.5; as for C30A G39U, 0.772. On to A20G C60U A69U, for which the yeast fitness was determined as 0.592. As to C4G G38A G67A, the yeast fitness is at most 0.5. The figure for C24G C55G C66U is at most 0.5. For C11U C24A G68C, the yeast fitness was at most 0.5. As for U2C U3A C24A C27U G56C C66U, the yeast fitness came out at 0.562. As to C5G A14G G17A U32C G56C A69U, the yeast fitness was at most 0.5. Consider A45G C55U G67A A69G, for which the yeast fitness is at most 0.5.

For the variant C29G C46A A57G U59C, the yeast fitness is at most 0.5. As to G23C C49A U59C A69G, the yeast fitness was at most 0.5. With A43G U47C A65U, the yeast fitness was 0.668. With C11U G68C A69U, the yeast fitness stood at 0.54. In the case of G10C C62U, the yeast fitness is 0.646. For the variant C5U U13G C30U, the yeast fitness is 0.663. Consider C31G G51C C61U, for which the yeast fitness is at most 0.5.

For U3A C33G A43G G58A G67A A69U, the yeast fitness is at most 0.5. The figure for A15U C31U C46G A65G A70U is at most 0.5; for G6A G9C C11G G25A C34U G68A it is at most 0.5; for A21U C33U G38A A45U C62U it is at most 0.5. Regarding A36C G41A U53C A70C, the yeast fitness came out at 0.526. For the variant U28C C62G C66G, the yeast fitness was at most 0.5. The figure for U16A C24A A43G is at most 0.5.
